Reference: ChEMBL document CHEMBL4321868, “Scaffold Simplification Strategy Leads to a Novel Generation of Dual Human Immunodeficiency Virus and Enterovirus-A71 Entry Inhibitors” (J Med Chem, 2020)
Calls of active or inactive are those of the source. The rule behind the calls is not given here.

Experiments:
Enterovirus A71 [1] = test: Antiviral activity against Enterovirus A71 genotype C2 H08300 461812 infected in human RD cells assessed as reduction in virus-induced cell death preincubated for 1 day followed by viral infection and measured after 3 days by microscopic analysis; assay type: functional; set-up: scale not given: the % may be the effect or the level left
Outline: (§1)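 RD cells were seeded in 96-well plates and infected the next day at low MOI, with serial compound dilutions added at the same time. Plates were incubated at 37 °C, 5% CO2 for 3 days, until untreated infected controls died. Cell death was quantified by MTS/PMS and EC50 calculated from dose-response curves. Values come from more than 2 dose-response curves across more than 1 experiment, with microscopic quality control.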

RD [2] = test: Cytotoxicity against human RD cells assessed as induction of cell morphological changes; assay type: cell-based
RD [3] = test: Cytotoxicity against human RD cells assessed as adverse effect on cell; assay type: cell-based
[4] = system: Human immunodeficiency virus 2; test: Antiviral activity against HIV-2 ROD infected in human MT4 cells assessed as reduction in virus-induced cytopathic effect preincubated for 30 mins followed by viral infection and measured after 5 days by MTS assay; conditions: Human immunodeficiency virus 2, ISOLATE ROD
Enterovirus A71 [5] = test: Antiviral activity against Enterovirus A71 genotype C4 TW/1956/05 infected in human RD cells assessed as reduction in virus-induced cytopathic effect preincubated for 1 day followed by viral infection and measured after 3 days by MTS/PMS method; assay type: functional, organism-based; conditions: Enterovirus A, genotype C4 TW/1956/05, RD
Outline: (§2)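 RD cells seeded in 96-well plates; next day serial compound dilutions plus virus at low MOI added. Incubation at 37 °C, 5% CO₂ until full CPE in untreated infected controls (3 days). CC50 from uninfected treated cells in the same setup; SI = CC50/EC50.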

Enterovirus A71 [6] = test: Antiviral activity against Enterovirus A 71 BrCr harboring VP1 S184T/P246S mutant infected in human RD cells assessed as reduction in virus-induced cytopathic effect preincubated for 1 day followed by viral infection and measured after 3 days by MTS/PMS method; assay type: functional, organism-based, strain BRCR
Enterovirus A71 [7] = test: Antiviral activity against Enterovirus A 71 BrCr harboring VP1 S184T mutant infected in human RD cells assessed as reduction in virus-induced cytopathic effect preincubated for 1 day followed by viral infection and measured after 3 days by MTS/PMS method; assay type: functional, organism-based, strain BRCR
Enterovirus A71 [8] = test: Antiviral activity against Enterovirus A71 genotype B5 TW/70902/08 infected in human RD cells assessed as reduction in virus-induced cell death preincubated for 1 day followed by viral infection and measured after 3 days by […]; assay type: functional; set-up: scale not given: the % may be the effect or the level left; outline: as §1
Enterovirus A71 [9] = test: Antiviral activity against Enterovirus A 71 BrCr infected in human RD cells assessed as reduction in virus-induced cell death preincubated for 1 day followed by viral infection and measured after 3 days by microscopic analysis; assay type: functional, strain BRCR; set-up: scale not given: the % may be the effect or the level left; outline: as §1
Enterovirus A71 [10] = test: Antiviral activity against Enterovirus A71 genotype B5 TW/70902/08 infected in human RD cells assessed as reduction in virus-induced cytopathic effect preincubated for 1 day followed by viral infection and measured after 3 days by MTS/PMS method; assay type: functional, organism-based; conditions: Enterovirus A, genotype B5 TW/70902/08, RD; outline: as §2
Enterovirus A71 [11] = test: Antiviral activity against Enterovirus A 71 BrCr infected in human RD cells assessed as reduction in virus-induced cytopathic effect preincubated for 1 day followed by viral infection and measured after 3 days by MTS/PMS method; assay type: functional, organism-based; conditions: strain BRCR
Outline: as §2, with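 “days). Viability read by MTS/PMS; EC50 as 50% inhibition of virus-induced death from dose-response curves.” for “days).”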

Enterovirus A71 [12] = test: Antiviral activity against Enterovirus A71 genotype B2 11316 infected in human RD cells assessed as reduction in virus-induced cell death preincubated for 1 day followed by viral infection and measured after 3 days by microscopic analysis; assay type: functional; set-up: scale not given: the % may be the effect or the level left; outline: as §1
Enterovirus A71 [13] = test: Antiviral activity against Enterovirus A71 genotype C2 H08300 461812 infected in human RD cells assessed as reduction in virus-induced cytopathic effect preincubated for 1 day followed by viral infection and measured after 3 days by MTS/PMS method; assay type: functional, organism-based; conditions: Enterovirus A, genotype C2 H08300 461812, RD; outline: as §2
[14] = Selectivity index, ratio of CC50 for human MT4 cells to EC50 for HIV-1 NL4.3 infected in human MT4 cells
Enterovirus A71 [15] = test: Antiviral activity against Enterovirus A 71 BrCr harboring VP1 P246S mutant infected in human RD cells assessed as reduction in virus-induced cytopathic effect preincubated for 1 day followed by viral infection and measured after 3 days by MTS/PMS method; assay type: functional, organism-based, strain BRCR
Enterovirus A71 [16] = test: Antiviral activity against Enterovirus A71 genotype C4 TW/1956/05 infected in human RD cells assessed as reduction in virus-induced cell death preincubated for 1 day followed by viral infection and measured after 3 days by microscopic analysis; assay type: functional; set-up: scale not given: the % may be the effect or the level left; outline: as §1
[17] = Selectivity index, ratio of CC50 for human MT4 cells to EC50 for HIV1 NL4.3 infected in human MT4 cells; assay type: toxicity, cell-based; conditions: read-out: Ratio CC50/EC50
Outline: (§3)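 MT-4 cells (RPMI-1640, 10% FCS, 1% L-glutamine) pre-incubated 30 min at 37 °C with compound, then infected with HIV-1 NL4.3 or HIV-2 ROD according to stock TCID50. After 5 days, CPE scored microscopically and viability read by MTS/PES at A490 to derive EC50; cytotoxicity measured by MTS/PES at 5 days in the same cells. SI = CC50/EC50. Mean ± S.D. of at least 3 experiments.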

[18] = Cytotoxicity against human MT4 cells assessed as reduction in cell viability measured after 5 days by MTS/PES assay; assay type: cell-based; outline: as §3
[19] = system: Human immunodeficiency virus 1; test: Antiviral activity against HIV1 NL4.3 infected in human MT4 cells assessed as reduction in virus-induced cytopathic effect preincubated for 30 mins followed by viral infection and measured after 5 days by MTS assay; assay type: functional, organism-based; conditions: Human immunodeficiency virus 1, NL4.3, MT4
Enterovirus A71 [20] = test: Antiviral activity against Enterovirus A71 genotype B2 11316 infected in human RD cells assessed as reduction in virus-induced cytopathic effect preincubated for 1 day followed by viral infection and measured after 3 days by MTS/PMS method; assay type: functional, organism-based; conditions: Enterovirus A, genotype B2 11316, RD; outline: as §2
[21] = target: Envelope glycoprotein gp160 (Human immunodeficiency virus 1) (UniProt Q6QLK5); test: Binding affinity to recombinant HIV1 3B gp120 by SPR analysis
Envelope glycoprotein gp160 (Human immunodeficiency virus 1), sequence (Q6QLK5 1-814): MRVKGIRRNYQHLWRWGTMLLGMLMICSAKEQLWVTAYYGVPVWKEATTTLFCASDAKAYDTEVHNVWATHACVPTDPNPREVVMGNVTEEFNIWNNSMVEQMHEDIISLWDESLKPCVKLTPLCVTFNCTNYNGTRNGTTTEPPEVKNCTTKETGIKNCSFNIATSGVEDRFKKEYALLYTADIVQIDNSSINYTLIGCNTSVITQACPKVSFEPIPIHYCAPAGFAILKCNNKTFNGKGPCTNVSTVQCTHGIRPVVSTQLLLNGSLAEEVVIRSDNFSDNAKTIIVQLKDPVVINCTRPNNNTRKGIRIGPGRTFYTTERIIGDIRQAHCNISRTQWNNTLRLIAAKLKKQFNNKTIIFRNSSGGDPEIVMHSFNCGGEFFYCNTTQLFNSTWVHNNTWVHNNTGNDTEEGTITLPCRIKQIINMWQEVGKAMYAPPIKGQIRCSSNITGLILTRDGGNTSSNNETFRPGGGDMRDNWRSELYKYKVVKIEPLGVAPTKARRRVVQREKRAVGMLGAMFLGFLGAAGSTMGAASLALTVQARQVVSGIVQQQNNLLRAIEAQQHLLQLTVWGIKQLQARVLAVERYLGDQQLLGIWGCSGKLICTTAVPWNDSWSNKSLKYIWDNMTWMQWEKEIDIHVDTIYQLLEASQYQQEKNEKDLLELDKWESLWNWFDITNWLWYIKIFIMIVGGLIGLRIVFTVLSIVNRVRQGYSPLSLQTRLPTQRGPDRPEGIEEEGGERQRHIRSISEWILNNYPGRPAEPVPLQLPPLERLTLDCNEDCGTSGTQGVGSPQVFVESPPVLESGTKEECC

HeLa = test: Binding affinity to capsid protein VP1 five fold axis in Enterovirus A71 genotype B2 11316 infected in human HeLa cells at 20 uM measured after 1 hr by cryo-electron microscopic analysis; assay type: cell-based
[22] = system: Human immunodeficiency virus 1; test: Antiviral activity against HIV1 3B infected in human MT4 cells assessed as reduction in p24 production at 20 uM administered at onset of infection measured 8 hrs post-infection by ELISA; assay type: functional, organism-based
[23] = target: Envelope glycoprotein gp160 (Human immunodeficiency virus 1) (UniProt Q6QLK5); test: (§4) Inhibition of biotinylated-heparin binding to recombinant HIV1 3B gp120 by SPR analysis
Outline: (§5)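 SPR at 25 °C in PBS with 5% DMSO, 0.005% Tween20, pH 7.4. Minimally biotinylated heparin captured (880 RU) on streptavidin chip. Recombinant HIV-1 IIIB gp120 (10 nM) alone or premixed with a compound concentration range injected 2 min at 10 μl/min; regenerated with 1 M NaCl/10 mM NaOH. Double-referenced; RU converted to % inhibition vs gp120 alone; nonlinear fit, three experiments.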

[24] = target: Envelope glycoprotein gp160 (Human immunodeficiency virus 1, UniProt Q6QLK5); test: as §4; outline: as §5
Envelope glycoprotein gp160, sequence (Q6QLK5 whole entry): as the sequence (Q6QLK5 1-814) above

[25] = system: Human immunodeficiency virus 1; test: Antiviral activity against HIV1 3B infected in human MT4 cells assessed as reduction in p24 production at 20 uM incubated for 1 hr prior to viral infection followed by compound washout and measured 8 hrs post-infection by ELISA; assay type: functional, organism-based
[26] = Selectivity index, ratio of CC50 for human RD cells to EC50 for Enterovirus A71 BrCr infected in human RD cells; assay type: toxicity, cell-based; conditions: read-out: Ratio CC50/EC50; outline: as §2

Structure (SMILES)	EC50 [4]	EC50 (Enterovirus A71 [11])	EC90 (Enterovirus A71 [11])	selectivity ratio [14]	selectivity ratio [17]	CC50 at 120 h [18]	EC50 [19]	further results
O=C(CCC(CCC(=O)N[C@H](Cc1c[nH]c2ccccc12)C(=O)O)(CCC(=O)N[C@H](Cc1c[nH]c2ccccc12)C(=O)O)NC(=O)CCOCC(COCCC(=O)NC(CCC(=O)N[C@H](Cc1c[nH]c2ccccc12)C(=O)O)(CCC(=O)N[C@H](Cc1c[nH]c2ccccc12)C(=O)O)CCC(=O)N[C@H](Cc1c[nH]c2ccccc12)C(=O)O)(COCCC(=O)NC(CCC(=O)N[C@H](Cc1c[nH]c2ccccc12)C(=O)O)(CCC(=O)N[C@H](Cc1c[nH]c2ccccc12)C(=O)O)CCC(=O)N[C@H](Cc1c[nH]c2ccccc12)C(=O)O)COCCC(=O)NC(CCC(=O)N[C@H](Cc1c[nH]c2ccccc12)C(=O)O)(CCC(=O)N[C@H](Cc1c[nH]c2ccccc12)C(=O)O)CCC(=O)N[C@H](Cc1c[nH]c2ccccc12)C(=O)O)N[C@H](Cc1c[nH]c2ccccc12)C(=O)O	6600 nM	280 to 300 nM	500 nM	> 43	> 43	> 100000 nM	2300 nM	Activity (Enterovirus A71 [1]): 100%; Activity (RD [2]): Non-Toxic; Activity (RD [3]): Non-Toxic; EC50 (Enterovirus A71 [5]): 0.2 nM; EC50 (Enterovirus A71 [6]): 8930 nM; EC50 (Enterovirus A71 [7]): 1990 nM; Activity (Enterovirus A71 [8]): 100%; Activity (Enterovirus A71 [9]): 100%; EC50 (Enterovirus A71 [10]): 0.2 nM; Activity (Enterovirus A71 [12]): 100%; EC50 (Enterovirus A71 [13]): 1.1 nM; EC50 (Enterovirus A71 [15]): 4710 nM; Activity (Enterovirus A71 [16]): 100%; EC50 (Enterovirus A71 [20]): 0.4 nM
O=C(CCOCC(COCCC(=O)NC(Cc1c(-c2cc(C(=O)O)cc(C(=O)O)c2)[nH]c2ccccc12)C(=O)O)(COCCC(=O)NC(Cc1c(-c2cc(C(=O)O)cc(C(=O)O)c2)[nH]c2ccccc12)C(=O)O)COCCC(=O)NC(Cc1c(-c2cc(C(=O)O)cc(C(=O)O)c2)[nH]c2ccccc12)C(=O)O)NC(Cc1c(-c2cc(C(=O)O)cc(C(=O)O)c2)[nH]c2ccccc12)C(=O)O (stereo not given)	20 nM	40 to 109 nM	160 nM	–	–	> 100000 nM	–	Activity (Enterovirus A71 [1]): 100%; Activity (RD [2]): Non-Toxic; Activity (RD [3]): Non-Toxic; Activity [21]: Dose-dependent effect; EC50 (Enterovirus A71 [6]): 300 nM; EC50 (Enterovirus A71 [7]): 900 nM; Activity (Enterovirus A71 [8]): 100%; Activity (Enterovirus A71 [9]): 100%; Activity (HeLa): Active; Activity (Enterovirus A71 [12]): 100%; Activity [22]: Active; EC50 (Enterovirus A71 [15]): 200 nM; inhibition [23]: Dose-dependent effect; IC50 [24]: 211 nM; Activity (Enterovirus A71 [16]): 100%; Activity [25]: Active
O=C(CCOCC(COCCC(=O)NC(Cc1c(-c2ccc(C(=O)O)cc2)[nH]c2ccccc12)C(=O)O)(COCCC(=O)NC(Cc1c(-c2ccc(C(=O)O)cc2)[nH]c2ccccc12)C(=O)O)COCCC(=O)NC(Cc1c(-c2ccc(C(=O)O)cc2)[nH]c2ccccc12)C(=O)O)NC(Cc1c(-c2ccc(C(=O)O)cc2)[nH]c2ccccc12)C(=O)O (stereo not given)	750 nM	370 nM	630 nM	> 137	> 137	> 100000 nM	730 nM	selectivity ratio [26]: 161
O=C(CCC(CCC(=O)NC(Cc1c(-c2cccc(C(=O)O)c2)[nH]c2ccccc12)C(=O)O)(CCC(=O)NC(Cc1c(-c2cccc(C(=O)O)c2)[nH]c2ccccc12)C(=O)O)[N+](=O)[O-])NC(Cc1c(-c2cccc(C(=O)O)c2)[nH]c2ccccc12)C(=O)O (stereo not given)	64000 nM	990 nM	1350 nM	> 6	> 6	> 100000 nM	16000 nM	selectivity ratio [26]: > 73.4
O=C(CCC(CCC(=O)NC(Cc1c(-c2ccccc2F)[nH]c2ccccc12)C(=O)O)(CCC(=O)NC(Cc1c(-c2ccccc2F)[nH]c2ccccc12)C(=O)O)[N+](=O)[O-])NC(Cc1c(-c2ccccc2F)[nH]c2ccccc12)C(=O)O (stereo not given)	> 100000 nM	> 89400 nM	–	> 3	> 3	> 100000 nM	35000 nM	–
O=C(CCC(CCC(=O)NC(Cc1c(-c2ccc(C(F)(F)F)cc2)[nH]c2ccccc12)C(=O)O)(CCC(=O)NC(Cc1c(-c2ccc(C(F)(F)F)cc2)[nH]c2ccccc12)C(=O)O)[N+](=O)[O-])NC(Cc1c(-c2ccc(C(F)(F)F)cc2)[nH]c2ccccc12)C(=O)O (stereo not given)	68000 nM	> 78900 nM	–	> 4	> 4	> 100000 nM	26000 nM	–
O=C(CCC(CCC(=O)NC(Cc1c(-c2ccc(C(=O)O)cc2)[nH]c2ccccc12)C(=O)O)(CCC(=O)NC(Cc1c(-c2ccc(C(=O)O)cc2)[nH]c2ccccc12)C(=O)O)[N+](=O)[O-])NC(Cc1c(-c2ccc(C(=O)O)cc2)[nH]c2ccccc12)C(=O)O (stereo not given)	> 71000 nM	12200 nM	–	29.6	29.6	71000 nM	2400 nM	–
